# Results: PMC4489320 (Clinical Pharmacology in Drug Development, 2014)
# How the values were obtained:
# healthy adults [1] = assay: Thorough QT/QTc crossover study, Holter ECG recordings; format: in vivo, human
# Summary of the method: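 Three-period crossover in healthy adults (QTcF >450 ms excluded), with 14-day washouts and six Williams-square sequences. Dosing was placebo, a 0.1 mg/kg IV bolus over 30 s, or oral moxifloxacin 400 mg at Hour 1. ECGs came from 24-h Holter recordings read blind, with baseline the mean of −1, −0.5 and −0.25 h values. QTcI/QTcF/QTcB time-matched ddQTc was analysed by linear mixed-effect models with one-sided 95% CI.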
# healthy adults [2] = assay: Treatment-emergent adverse events; format: in vivo, human; conditions: 0.1 mg/kg IV single dose
# [3] = in vitro and in vivo studies; ref data on file; cited from earlier work
Compound,"number of subjects with QTcF intervals >450 but ≤480 milliseconds (healthy adults [1]; healthy subjects, single dose)","percentage of subjects with QTcF intervals >450 but ≤480 milliseconds (healthy adults [1]; healthy subjects, single dose) [%]","peak mean difference in dQTcI and dQTcF vs placebo (healthy adults [1]; moxifloxacin 400 mg oral, 2 hours after administration (Hours 3 and 4))","lower bound of ddQTcF vs placebo at prespecified timepoints (healthy adults [1]; moxifloxacin 400 mg oral, Hours 2, 3, 4 and 5)","lower bound of the one-sided 95% CI of ddQTcF vs placebo (healthy adults [1]; moxifloxacin 400 mg oral, Hours 3 to 10 (2–9 hours after moxifloxacin dosing)) [milliseconds]","effects on heart rate, PR interval, or QRS interval (healthy adults [1]; healthy subjects, 0.1 mg/kg IV single dose)","subjects with >30 milliseconds increase in QTcF (healthy adults [1]; healthy subjects, single dose)","slope of linear relationship between ddQTcF and plasma concentration (healthy adults [1]; linear mixed-effects model, P = 0.126, 90% CI (<−0.0005, 0.002), not statistically significant)",subjects with cardiac disorder TEAE (healthy adults [2]),severity of TEAEs (healthy adults [2]; healthy subjects),metabolism [3]
COc1c(N2C[C@@H]3CCCN[C@@H]3C2)c(F)cc2c(=O)c(C(=O)O)cn(C3CC3)c12 [moxifloxacin],five,8.3,around 12 milliseconds,above 5 milliseconds,> 5,–,–,–,–,–,–
peginesatide,0 subjects,–,–,–,–,no peginesatide-related effects,no subject,0.001,No subject,mild or moderate,negligible metabolism
